# AHR activator: human AHR activation; AHR-responsive luciferase reporter cells, luminescence; activation, % at 5 µM; actives 2.5% (n = 320,000); P35869; in the data active = activation above about 47%;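 also: 0% = vehicle wells and 100% = reference agonist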
# Target sequence (P35869 whole entry, looked up): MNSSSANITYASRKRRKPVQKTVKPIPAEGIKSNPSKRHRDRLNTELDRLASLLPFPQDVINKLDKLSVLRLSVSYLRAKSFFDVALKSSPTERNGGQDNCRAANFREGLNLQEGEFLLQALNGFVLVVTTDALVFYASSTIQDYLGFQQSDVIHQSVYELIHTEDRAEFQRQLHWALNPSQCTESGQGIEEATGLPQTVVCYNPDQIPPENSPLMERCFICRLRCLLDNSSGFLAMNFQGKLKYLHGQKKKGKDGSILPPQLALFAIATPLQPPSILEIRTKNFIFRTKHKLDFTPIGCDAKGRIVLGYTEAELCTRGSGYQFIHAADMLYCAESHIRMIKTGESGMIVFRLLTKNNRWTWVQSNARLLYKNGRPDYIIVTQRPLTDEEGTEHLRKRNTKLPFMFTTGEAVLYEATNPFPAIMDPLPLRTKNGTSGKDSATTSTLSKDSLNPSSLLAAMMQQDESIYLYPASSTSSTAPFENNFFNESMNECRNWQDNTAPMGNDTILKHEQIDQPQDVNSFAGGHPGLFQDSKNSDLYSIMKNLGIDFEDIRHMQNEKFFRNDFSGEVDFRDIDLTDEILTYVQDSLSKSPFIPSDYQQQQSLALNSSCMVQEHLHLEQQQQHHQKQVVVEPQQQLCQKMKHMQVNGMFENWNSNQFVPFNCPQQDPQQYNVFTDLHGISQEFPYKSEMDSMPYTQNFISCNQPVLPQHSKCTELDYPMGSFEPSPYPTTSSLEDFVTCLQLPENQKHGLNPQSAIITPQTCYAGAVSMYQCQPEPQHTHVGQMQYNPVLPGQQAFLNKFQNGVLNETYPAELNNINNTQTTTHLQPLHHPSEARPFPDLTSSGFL
# Mdm2 ligase inh: blocks human Mdm2 ubiquitin ligase activity. actives 0.11% (n = 210,000). Q00987. cell-based MDM2 ubiquitination luciferase reporter, 2 h; 0 = plate control, 100 = twice control, blank-subtracted. signal enhancement, % at 5 µM. AID 1230;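 active = signal enhancement of 30% or more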;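 also: luminescence tracks abundance of the self-degrading MDM2-luciferase fusion protein; higher signal means inhibition of MDM2 E3 ligase activity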
#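 system = mammalian cells stably expressing self-ubiquitinating, self-degrading MDM2 E3–luciferase fusion | quantity = 2000 cells per well seeded | incubation = 4 h cell settling then 2 h compound exposure, 37 °C | signal = SteadyLite luminescence, 15 min reagent step | benchmarks = plate control and blank wells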
# APP 5'UTR act: APP 5'UTR luciferase reporter activation. AID 1276. SH-SY5Y APP 5'UTR luciferase reporter, luminescence; zero percent = DMSO vehicle wells. actives 1% (n = 190,000). activation, % at 2 µM;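 active = activation above a set limit, based on mean plus 3 SD of controls, cut at about 140% in these data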
# STAT1 act: activators of IFN-gamma induced STAT1 signaling; actives 2.6% (n = 200,000); NIH 3T3 STAT1-luciferase reporter, luminescence; 100% = IFN-gamma alone, no compound; activation (% of control), % at 5.5 µM;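 active = activation above the screen-wide mean activation plus 3 SD, cut at about 130% in these data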;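 also: raw ratio to IFN-gamma control signal so 100% means no change and 0% no light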
# NF-kB expr up: compounds increasing NF-kB expression in human neuronal cells; NF-kB reporter expression; hits give high values; fold change at 12.5 µM; actives 1.6% (n = 190,000); AID 1239; in the data active = fold change above about 3.3
# PERK inhibitor: inhibitors of human PERK kinase; CHO PERK-DD fusion, SEAP luminescence translation reporter; actives 0.17% (n = 220,000); inhibition, % at 5.6 µM; Q9NZJ5;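 active = inhibition above the mean inhibition of all tested compounds plus 3 SD, set separately per screening campaign, cut at about 2.9% in these data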;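 also: PERK kinase domain activated by AP20187 dimerizer at 100 nM; 0% = DMSO with dimerizer and 100% = rapamycin at 8.4 µM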
# The depositor's hits bear a star; / = no result given. In the library only some 4.5% were active in any assay of this set; here they are far more common.
SMILES,AHR activator,Mdm2 ligase inh,APP 5'UTR act,STAT1 act,NF-kB expr up,PERK inhibitor
O=C(Nc1ccc(Br)cc1F)c1sccc1-n1cccc1,103*,-6,0,96,0.97,-1
Oc1cccc2ccc(/C=C/c3ccccc3Cl)nc12,15,/,/,/,/,/
CCCn1c(=N)n(CC(=O)c2cccs2)c2ccccc21,18,-7,-13,103,1.2,0
Cc1cc(C(=O)CSc2nc3ccc(Cl)cc3[nH]2)c(C)n1C,79*,-7,11,90,0.73,1
OCCCn1c(CCNc2nc(-c3ccc(F)cc3)cs2)nc2cc(C(F)(F)F)ccc21,51*,/,/,/,/,/
N#Cc1ccccc1NC(=O)c1ccc(-c2ccccc2Cl)o1,5,-23,45,138*,2.1,0
Cc1ccc(CN2CCN(Cc3nc4ccccc4nc3C)CC2CCO)cc1 (stereo unspecified),5,-15,/,/,/,-1
COc1ccccc1OCC(=O)Nc1cc(C)ccc1NC(=O)c1ccco1,31,/,/,/,/,/
COc1cc(C#Cc2c(-c3cncn3C)n(C)c3ccc(-c4ccc(OC)c(OC)c4)cc23)cc(OC)c1,68*,/,/,/,/,/
Cc1cc(=S)[nH]c(=S)[nH]1,-3,-8,/,/,/,1
CCCCN=C(Nc1ccc(Cl)cc1)c1cccnc1,88*,12,17,104,0.9,1
NS(=O)(=O)c1ccc(CNc2nc(-c3cccnc3)nc3ccccc23)cc1,7,/,/,/,/,/
COc1cccc(-c2nnc(-c3ccc(C)o3)o2)c1,-1,-42,164*,120,4.2*,-1
COC(=O)[C@]1(Cc2ccccc2)N[C@H](CN(C)C(=O)c2ccc(C)cc2)[C@@H]2C(=O)N(Cc3ccccc3)C(=O)[C@@H]21,1,/,/,/,/,/
COc1ccc(N2CCN(c3cnc4ccccc4n3)CC2)cc1,-4,-14,65,133*,2.2,0
Cc1occc1C(=O)N/N=C/C(Br)=C/c1ccccc1,-3,-34,155*,148*,6.4*,1
CC1CN(S(=O)(=O)c2cccc(C(=O)NCCc3ccc(S(N)(=O)=O)cc3)c2)CC(C)O1 (stereo unspecified),-1,/,/,/,/,/
COc1ccccc1CN1CC(C(=O)N2CCOCC2)CCC1=O (stereo unspecified),1,/,/,/,/,/
CN1C(=O)NC(c2cccc(O)c2)C(C(=O)c2cccs2)C1(O)C(F)(F)F (stereo unspecified),3,2,135*,99,1.8,0
Cc1cccc(NC(=O)c2cccc(S(=O)(=O)NCc3ccccc3)c2)n1,5,/,/,/,/,/
Cc1cc(=O)oc2cc(NC(=O)c3ccccc3C(=O)O)ccc12,4,/,/,/,/,/
NC(=O)c1ccc(NC(=O)c2ccc3c(c2)OCO3)cc1,7,-14,38,139*,2.5,1
COc1cc(OC)cc(-c2c(-c3cccs3)c3cc(-c4ccc5c(c4)OCCO5)ccc3n2C)c1,2,/,/,/,/,/
CC(C)CN(C(=O)COC(=O)CSc1ccc([N+](=O)[O-])cc1)C1CCS(=O)(=O)C1 (stereo unspecified),-1,/,/,/,/,/
Cc1cc(C)cc(NC(=S)NC(=O)Cc2ccccc2)c1,22,/,/,/,/,/
SMILES,AHR activator,Mdm2 ligase inh,APP 5'UTR act,STAT1 act,NF-kB expr up,PERK inhibitor
CN(/N=C/c1cccnc1)c1cnc2ccccc2n1,32,-25,170*,172*,3,0
CN(C)/C=N/c1ncc(C(=O)c2ccccc2)s1,1,-13,76,129*,2.5,0
CN(NC(=O)C(C)(C)C)c1nc(-c2ccccc2)nnc1C(F)(F)F,1,-19,-3,99,1.2,0
O=C(c1cccn2c(=O)c3cc4ccccc4cc3nc12)N1CCN(c2ccccc2)CC1,71*,-12,-7,96,1.4,1
O=C(Nc1ccc2c(c1)OCCO2)c1ccc(Cl)cc1,-2,/,/,/,/,/
CCCc1ncc(C(O)c2ccccc2OC)n1C (stereo unspecified),0,-44,-9,97,1.1,0
C/[N+]([O-])=C/c1c(OCc2ccccc2)ccc2ccccc12,15,/,/,/,/,/
COc1ccc(OC)c(/C=N/Nc2nncn2/N=C/c2cc(OC)ccc2OC)c1,51*,-13,-11,101,0.65,0
COc1ccc(OCCn2c(=O)sc3ccccc32)cc1,0,-12,57,137*,1.8,1
CCOC(=O)/C(=C\c1ccccc1)NC(=O)c1ccccc1,5,-7,/,/,/,0
Cc1cc(C)nc(-n2cc(C(=O)c3cc(F)ccc3O)cn2)n1,53*,-14,12,105,0.95,0
O=C(NCc1ccc2c(c1)OCO2)c1cnc2ccccn2c1=O,7,-2,8,104,1.1,0
Cc1ccc(S(=O)(=O)N2CCOCC2)cc1NC(=O)CSc1nnc(NC2CC2)s1,1,/,/,/,/,/
CC[C@H](C)C(C(=O)N1CCN(C(=O)OC(C)(C)C)CC1)n1cc(C(Cc2ccc(O)cc2)NC(=O)OC(C)(C)C)nn1 (stereo partly specified),-1,/,15,97,0.47,1
OCCN(CCO)Cc1ccc(Br)cc1,63*,-16,11,103,1,0
CC1(C)CC2(C)OC(=N)C1(C#N)C2(C#N)C#N (stereo unspecified),-2,1,/,/,/,0
CCc1ccc(NC(=O)CN(CC(=O)Nc2ccc(CC)cc2)CC(C)O)cc1 (stereo unspecified),4,/,/,/,/,/
Cc1ccc(NC(=S)NNC(=O)c2ccco2)cc1,2,3,18,114,2,0
Clc1c(CSc2nc3ccccc3o2)nc2sccn12,16,-16,136*,127,8.1*,1
COc1ccc(-n2nc([N+](=O)[O-])c(=NCc3ccco3)n2O)cc1,10,0,73,143*,2.2,0
Cc1c(C(=O)NCc2ccccn2)oc2ccccc12,59*,-16,36,114,1.8,-1
N#Cc1ccccc1OCC(=O)OCCCOC(=O)COc1ccccc1C#N,7,/,/,/,/,/
CNC(=O)NC(=O)Cn1cnc2sc(-c3ccccc3)cc2c1=O,0,-21,/,/,/,1
Nc1ccc(CCc2nc3ccccc3o2)cc1,5,-46,163*,138*,3,0
CCOC(=O)c1ccc(NC(=O)CSc2nc(=O)n3cccc(C)c3n2)cc1,-3,/,/,/,/,/
SMILES,AHR activator,Mdm2 ligase inh,APP 5'UTR act,STAT1 act,NF-kB expr up,PERK inhibitor
Cc1ccc(/C(N)=N/OC(=O)c2ccco2)cc1,-10,-26,162*,94,5.2*,0
C=CCNC(=S)NNC(=O)CC12CC3CC(CC(C3)C1)C2,3,-6,/,/,/,2
Cc1ccc(C(=O)Nc2nc(-c3cccnc3)cs2)o1,70*,0,24,116,1,0
O=C(O)c1ccc(Nc2nc(-c3cccnc3)cs2)cc1,6,/,/,/,/,/
COc1ccc(OC)c(S(=O)(=O)n2nc(-c3ccccc3)cc2N)c1,16,-14,5,107,1,0
CC(=O)c1ccc(OCCCC(=O)N(CCC2=CCCCC2)c2c(N)n(Cc3ccccc3)c(=O)[nH]c2=O)cc1,0,/,/,/,/,/

# Screening results: PubChem BioAssay, several laboratories
